# Measurements published in article PMC6016630 (British Journal of Pharmacology, 2018).
# What was measured:
# [1] = system: synaptic transmission in acute slices of the rat PFC; assay: Extracellular field potential; assay type: cell-based
# How it was run: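 PFC slices from male Sprague Dawley rats aged 5–6 weeks, cut in ice-cold ACSF (pH 7.4, 95% O2/5% CO2). Layer V fEPSPs (prelimbic/infralimbic) evoked by 100 μs pulses every 30 s to layers II–III. Drugs from DMSO, 0.05% final, applied 30–60 min after 30 min baseline. Amplitude as % of last 10 min baseline; 3–14 slices/group; paired t-test.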
# [2] = system: male Lister‐hooded rats; assay: 5‐choice serial reaction time task; assay type: in vivo, rat
# How it was run: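 Food-restricted rats held at about 85% of free-feeding weight. Trained to criterion: ≥50 correct trials, ≥70% accuracy, ≤20% omissions (SD 0.7 s, ITI 5 s, LH 5 s). Ten challenge sessions with SD cut from 700 to 500 ms. Upper and lower 15% by mean accuracy taken as high/low performers, n = 9. Test compound in saline given i.p. 10 min pre-test. Repeated-measures ANOVA, Dunnett's.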
# [3] = system: male CD‐1 mice; assay: T‐maze continuous alternation task, MK‐801‐induced memory impairment; assay type: in vivo, mouse; conditions: for time spent in the T‐maze vs. MK‐801/vehicle‐treated group: P > 0.05
# How it was run: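 Male CD-1 mice (about 28 g) on a reversed light cycle, tested in the dark phase in an enclosed, elevated T-maze under dim light (10 lux). MK-801 s.c. 30 min pre-test; test compound (0.1–75 mg·kg−1 p.o., Natrosol/Tween vehicle) given just after it. 14 trials in 14 min; mice completing <50% excluded. Reversal scaled: saline/vehicle 100%, MK-801/vehicle 0%. Kruskal–Wallis, Dunn's.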
# [4] = system: cAMP in the PFC of mice; assay: Determination of cAMP in mouse prefrontal cortex; assay type: in vivo; conditions: 30 min after p.o. administration, highest dose tested, P < 0.05
# How it was run: (§1)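 Adult male CD-1 mice, n = 8/group, dosed p.o. with vehicle (0.5% Natrosol, 0.01% Tween-80) or test compound. Killed by focused microwave brain irradiation 30 min later. PFC homogenized and centrifuged in 0.5 N HCl; supernatant assayed by ELISA. Detection limits: cGMP 0.02, cAMP 0.03 pmol·mg−1 tissue. One-way ANOVA, Dunnett's.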
# [5] = system: cGMP in the PFC of mice; assay: Determination of cGMP in mouse prefrontal cortex; assay type: in vivo; conditions: 30 min after p.o. administration, highest dose tested, P < 0.05
# How it was run: as §1
# [6] = high‐performing rats, 3 mg·kg^−1, mean ± SEM
# [7] = high‐performing rats, 6 mg·kg^−1, mean ± SEM
# [8] = low‐performing rats, 3 mg·kg^−1, mean ± SEM
# [9] = low‐performing rats, 6 mg·kg^−1, mean ± SEM
smiles,measurement,setting,value
C/C=C(/C)C(=O)O[C@H]1C(C)=C2[C@H]([C@@H]1OC(=O)CCCCCCC)[C@@](C)(OC(C)=O)C[C@H](OC(=O)CCC)[C@@]1(O)[C@H]2OC(=O)[C@@]1(C)O [thapsigargin],effect on forskolin‐induced fEPSP amplitude,[1]; forskolin + thapsigargin (PDE1 activated via Ca^2+/calmodulin),reduced fEPSPs amplitudes
C=C[C@@]1(C)CC(=O)[C@]2(O)[C@@]3(C)[C@@H](O)CCC(C)(C)[C@@H]3[C@H](O)[C@H](OC(C)=O)[C@@]2(C)O1 [forskolin],effect on fEPSPs,"[1]; forskolin 0.1, 1, 10 μM",increased fEPSPs concentration‐dependently
Oc1cc2c(cc1O)C(c1ccccc1)CNCC2 (stereo not drawn) [SKF38393],Correct latency,[2]; [6],0.79 ± 0.02 s
same,Omissions,[2]; [6],11.24 ± 2.64 n
same,Perseverative responses,[2]; [6],0.94 ± 0.26 n
same,Premature responses,[2]; [6],3.17 ± 0.72%
same,Reward latency,[2]; [6],1.24 ± 0.06 s
same,Correct latency,[2]; [7],0.83 ± 0.03 s
same,Omissions,[2]; [7],21.65 ± 2.98 n
same,Perseverative responses,[2]; [7],1.06 ± 0.27 n
same,Premature responses,[2]; [7],1.97 ± 0.69 %
same,Reward latency,[2]; [7],1.27 ± 0.06 s
same,enhancement of accuracy,"[2]; high‐performing rats, SKF38393 3 or 6 mg·kg^−1 i.p., P > 0.05",but not high‐performing rats
same,Correct latency,[2]; [8],0.77 ± 0.02 s
same,Omissions,[2]; [8],10.61 ± 1.70 n
same,Perseverative responses,[2]; [8],0.83 ± 0.26 n
same,Premature responses,[2]; [8],3.06 ± 0.27 %
same,Reward latency,[2]; [8],1.21 ± 0.04 s
same,Correct latency,[2]; [9],0.85 ± 0.03 s
same,Omissions,[2]; [9],17.74 ± 2.58 n
same,Perseverative responses,[2]; [9],0.67 ± 0.20 n
same,Premature responses,[2]; [9],2.15 ± 0.49 %
same,Reward latency,[2]; [9],1.31 ± 0.06 s
same,recovery in the cognitive performance,"[3]; mice, SKF38393 4 mg·kg^−1 s.c., MK‐801 0.075 mg·kg^−1 s.c.",67%
same,recovery in the cognitive performance,"[3]; mice, SKF38393 8 mg·kg^−1 s.c., MK‐801 0.075 mg·kg^−1 s.c.",43%
same,effect on MK‐801‐induced deficits in spontaneous alternation,"[3]; mice, SKF38393 8 mg·kg^−1 s.c., P > 0.05 vs. MK‐801 and vehicle",ineffective
same,time spent in the T‐maze vs. MK‐801/vehicle‐treated group,"[3]; mice, SKF38393 2, 4, 8 mg·kg^−1 s.c.",did not change
same,effect on MK‐801‐induced deficits in spontaneous alternation,"[3]; mice, SKF38393 2 and 4 mg·kg^−1 s.c., P < 0.05 vs. MK‐801",improved
same,"maximal effect, recovery in the cognitive function","[3]; mice, SKF38393 s.c., MK‐801 0.075 mg·kg^−1",approximately 67%
same,effect on synaptic transmission (fEPSP amplitude),[1]; SKF38393,increased synaptic transmission
CN1C(=O)c2c(nn(Cc3ccc(-c4cccc(F)n4)cc3)c2Nc2ccccc2)N2C1=N[C@@H]1CCC[C@@H]12 [ITI‐214],PFC cAMP vs. vehicle,[4],significant increase
same,change in alternation of MK‐801‐treated mice,"[3]; ITI‐214 0.1 mg·kg^−1 p.o., MK‐801 0.1 mg·kg^−1 s.c.",0%
same,change in alternation of MK‐801‐treated mice,"[3]; ITI‐214 1 mg·kg^−1 p.o., MK‐801 0.1 mg·kg^−1 s.c.",13%
same,effect on alternation performance of MK‐801‐treated mice,"[3]; ITI‐214 1 mg·kg^−1 p.o., P < 0.05 vs. MK‐801",statistically significant
same,change in alternation of MK‐801‐treated mice,"[3]; ITI‐214 3 mg·kg^−1 p.o., MK‐801 0.1 mg·kg^−1 s.c.",12%
same,effect on alternation performance of MK‐801‐treated mice,"[3]; ITI‐214 3 mg·kg^−1 p.o., P = 0.059 vs. MK‐801",trend towards a significant effect
same,change in alternation of MK‐801‐treated mice,"[3]; ITI‐214 10 mg·kg^−1 p.o., MK‐801 0.1 mg·kg^−1 s.c.",10%
same,change in alternation of MK‐801‐treated mice,"[3]; ITI‐214 30 mg·kg^−1 p.o., MK‐801 0.1 mg·kg^−1 s.c.",7%
same,change in alternation of MK‐801‐treated mice,"[3]; ITI‐214 75 mg·kg^−1 p.o., MK‐801 0.1 mg·kg^−1 s.c.",2%
same,recovery in cognitive performance,"[3]; mice, ITI‐214 0.1 mg·kg^−1 p.o., MK‐801 0.1 mg·kg^−1 s.c.",1%
same,recovery in cognitive performance,"[3]; mice, ITI‐214 1 mg·kg^−1 p.o., MK‐801 0.1 mg·kg^−1 s.c.",57%
same,recovery in cognitive performance,"[3]; mice, ITI‐214 3 mg·kg^−1 p.o., MK‐801 0.1 mg·kg^−1 s.c.",51%
same,recovery in cognitive performance,"[3]; mice, ITI‐214 10 mg·kg^−1 p.o., MK‐801 0.1 mg·kg^−1 s.c.",45%
same,recovery in cognitive performance,"[3]; mice, ITI‐214 30 mg·kg^−1 p.o., MK‐801 0.1 mg·kg^−1 s.c.",32%
same,recovery in cognitive performance,"[3]; mice, ITI‐214 75 mg·kg^−1 p.o., MK‐801 0.1 mg·kg^−1 s.c.",11%
same,time spent in the T‐maze vs. MK‐801/vehicle‐treated group,"[3]; mice, ITI‐214 0.1–75 mg·kg^−1 p.o.",did not change
same,"maximal effect, recovery in the cognitive function","[3]; mice, ITI‐214 p.o., MK‐801 0.1 mg·kg^−1",approximately 57%
same,PFC cGMP vs. vehicle,[5],significant increase
same,"effect on fEPSP amplitude, compound alone",[1]; ITI‐214 per se,did not show any effects per se
same,effect on forskolin‐induced fEPSP amplitude with activated PDE1,[1]; forskolin + thapsigargin + ITI‐214,rescued the reduced fEPSPs amplitudes
C[C@]12N[C@H](Cc3ccccc31)c1ccccc12 [MK‐801],overall time spent to complete the T‐maze task vs. control group,"[3]; mice, MK‐801 0.075 mg·kg^−1 s.c., Figure S1a (SKF38393 study)",reduced
same,spontaneous alternation vs. vehicle‐injected mice,"[3]; mice, MK‐801 0.075 mg·kg^−1 s.c., P < 0.05",significant reduction
same,overall time spent to complete the T‐maze task vs. control group,"[3]; mice, MK‐801 0.1 mg·kg^−1 s.c., Figure S1b (ITI‐214 study)",reduced
same,reduction of spontaneous alternation vs. vehicle‐injected mice,"[3]; mice, MK‐801 0.1 mg·kg^−1 s.c., P < 0.05",~23%
